Experimental data published in ChEMBL document CHEMBL4371062, “Synthesis, biological evaluation and molecular docking study of 1,2,3-1H-triazoles having 4H-pyrano[2,3-d]pyrimidine as potential Mycobacterium tuberculosis protein tyrosine phosphatase B inhibitors” (Bioorg Med Chem Lett, 2019).
≈ marks a conversion by molar mass, not a printed value. Calls of active or inactive are those of the source. The rule behind the calls is not given here.

Tests used:
[1] = molecular target: T1, Phosphotyrosine protein phosphatase (Mycobacterium tuberculosis, UniProt A0A045ISB3); test: Inhibition of Mycobacterium tuberculosis PTPB using pNPP as substrate preincubated for 15 mins followed by substrate addition and measured after 2 to 6 mins
T1 sequence (A0A045ISB3 whole entry): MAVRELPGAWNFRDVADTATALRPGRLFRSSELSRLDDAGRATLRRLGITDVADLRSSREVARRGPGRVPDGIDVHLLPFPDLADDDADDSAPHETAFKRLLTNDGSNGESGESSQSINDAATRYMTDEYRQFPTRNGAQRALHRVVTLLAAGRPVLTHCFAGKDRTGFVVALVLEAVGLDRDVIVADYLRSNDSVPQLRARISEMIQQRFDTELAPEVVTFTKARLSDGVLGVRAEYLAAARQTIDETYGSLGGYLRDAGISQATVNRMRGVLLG
Outline: (§1)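 Recombinant M. tuberculosis PtpB, cloned, expressed and purified as previously described, assayed with p-nitrophenyl phosphate as substrate. IC50 is the mean of three independent experiments.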

[2] = molecular target: T2, Phosphotyrosine protein phosphatase (Mycobacterium tuberculosis) (UniProt A0A045ISB3); test: Inhibition of Mycobacterium tuberculosis PTPB up to 100 uM using pNPP as substrate preincubated for 15 mins followed by substrate addition and measured after 2 to 6 mins; outline: as §1
T2 sequence (whole entry): T1 sequence (A0A045ISB3 whole entry)

[3] = molecular target: T1, Phosphotyrosine protein phosphatase; test: Competitive inhibition of Mycobacterium tuberculosis PTPB using varying levels of pNPP as substrate preincubated for 15 mins followed by substrate addition and measured after 2 to 6 mins by Lineweaver-burk plot analysis
Outline: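 Substrate pNPP was varied at fixed inhibitor levels of 0, 1, 1.5, 2, 3 and 4 µM, with p-nitrophenol release treated by Michaelis-Menten kinetics. Mechanism was judged from Lineweaver-Burk double-reciprocal plots (1/Vmax y-intercept, KMapp/Vmax slope, −1/KMapp x-intercept). Ki was derived from these plots.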

[4] = molecular target: T2, Phosphotyrosine protein phosphatase (Mycobacterium tuberculosis); test: Ratio of IC50 for inhibition of Mycobacterium tuberculosis PTPB to Ki for competitive inhibition of Mycobacterium tuberculosis PTPB
Plasmodium falciparum = test: Antimalarial activity against synchronized ring stage of Plasmodium falciparum measured after 48 hrs; type: functional, organism-based
[5] = test system: Mycobacterium tuberculosis; test: Antitubercular activity against Mycobacterium tuberculosis H37Rv at 100 ug/ml after 28 days by Lowensteine-Jensen method relative to control; type: functional; conditions: 672 h
[6] = test system: Mycobacterium tuberculosis; test: Antitubercular activity against Mycobacterium tuberculosis H37Rv assessed as reduction in relative light units at 5 ug/ml after 72 hrs by luciferase reporter phage assay relative to control; type: functional
[7] = test system: Mycobacterium tuberculosis; test: Antitubercular activity against Mycobacterium tuberculosis H37Rv assessed as reduction in relative light units at 25 ug/ml after 72 hrs by luciferase reporter phage assay relative to control; type: functional
[8] = Antioxidant activity assessed as ABTS radical scavenging activity by measuring trolox equivalent antioxidant capacity after 6 mins by UV/Vis spectrophotometric analysis; type: functional

| SMILES | IC50 [1] [µM] | also measured |
| --- | --- | --- |
| CCOC(=O)C1=C(C)Oc2nc(C)n(Cc3cn([C@@H]4O[C@H](COC(C)=O)[C@@H](OC(C)=O)[C@H](OC(C)=O)[C@H]4OC(C)=O)nn3)c(=O)c2C1c1ccccc1Cl (stereo not given in full) | 33.2 | – |
| CCOC(=O)C1=C(C)Oc2nc(C)n(Cc3cn([C@@H]4O[C@H](COC(C)=O)[C@@H](OC(C)=O)[C@H](OC(C)=O)[C@H]4OC(C)=O)nn3)c(=O)c2C1c1ccc(C(C)C)cc1 (stereo not given in full) | – | inhibition [2]: inactive; Ki [3]: 1100 nM; Ratio [4]: 1.42 |
| CCOC(=O)C1=C(C)Oc2nc(C)n(Cc3cn([C@@H]4O[C@H](COC(C)=O)[C@@H](OC(C)=O)[C@H](OC(C)=O)[C@H]4OC(C)=O)nn3)c(=O)c2C1c1ccccc1 (stereo not given in full) | 47 | – |
| CCOC(=O)C1=C(C)Oc2nc(C)n(Cc3cn([C@@H]4O[C@H](COC(C)=O)[C@@H](OC(C)=O)[C@H](OC(C)=O)[C@H]4OC(C)=O)nn3)c(=O)c2C1c1ccc(O)c(OC)c1 (stereo not given in full) | 7.51 | – |
| CCOC(=O)C1=C(C)Oc2nc(C)n(Cc3cn([C@@H]4O[C@H](COC(C)=O)[C@@H](OC(C)=O)[C@H](OC(C)=O)[C@H]4OC(C)=O)nn3)c(=O)c2C1c1ccc(O)cc1 (stereo not given in full) | 35.3 | – |
| CCOC(=O)C1=C(C)Oc2nc(C)n(Cc3cn([C@@H]4O[C@H](COC(C)=O)[C@@H](OC(C)=O)[C@H](OC(C)=O)[C@H]4OC(C)=O)nn3)c(=O)c2C1c1ccccc1[N+](=O)[O-] (stereo not given in full) | 35.1 | – |
| CCOC(=O)C1=C(C)Oc2nc(C)n(Cc3cn([C@@H]4O[C@H](COC(C)=O)[C@@H](OC(C)=O)[C@H](OC(C)=O)[C@H]4OC(C)=O)nn3)c(=O)c2C1c1cc(OC)c(O)c([N+](=O)[O-])c1 (stereo not given in full) | 1.56 | – |
| CCOC(=O)C1=C(C)Oc2nc(C)n(Cc3cn([C@@H]4O[C@H](COC(C)=O)[C@@H](OC(C)=O)[C@H](OC(C)=O)[C@H]4OC(C)=O)nn3)c(=O)c2C1c1ccc(O)c(OCC)c1 (stereo not given in full) | 7.94 | – |
| CCOC(=O)C1=C(C)Oc2nc(C)n(Cc3cn([C@@H]4O[C@H](COC(C)=O)[C@@H](OC(C)=O)[C@H](OC(C)=O)[C@H]4OC(C)=O)nn3)c(=O)c2C1c1cc(OC)cc(OC)c1 (stereo not given in full) | 32.5 | – |
| CCOC(=O)C1=C(C)Oc2nc(C)n(Cc3cn([C@@H]4O[C@H](COC(C)=O)[C@@H](OC(C)=O)[C@H](OC(C)=O)[C@H]4OC(C)=O)nn3)c(=O)c2C1c1ccccc1O (stereo not given in full) | 29 | – |
| CCOC(=O)C1=C(C)Oc2nc(C)n(Cc3cn([C@@H]4O[C@H](COC(C)=O)[C@@H](OC(C)=O)[C@H](OC(C)=O)[C@H]4OC(C)=O)nn3)c(=O)c2C1c1cccc(Cl)c1 (stereo not given in full) | 9.52 | – |
| CCOC(=O)C1=C(C)Oc2nc(C)n(Cc3cn([C@@H]4O[C@H](COC(C)=O)[C@@H](OC(C)=O)[C@H](OC(C)=O)[C@H]4OC(C)=O)nn3)c(=O)c2C1c1ccc(C)cc1 (stereo not given in full) | – | inhibition [2]: inactive; Ki [3]: 2160 nM; Ratio [4]: 1.63 |
| CCOC(=O)C1=C(C)Oc2nc(C)n(Cc3cn([C@@H]4O[C@H](COC(C)=O)[C@@H](OC(C)=O)[C@H](OC(C)=O)[C@H]4OC(C)=O)nn3)c(=O)c2C1c1ccccc1OC (stereo not given in full) | 35 | – |
| CCOC(=O)C1=C(C)Oc2nc(C)n(Cc3cn([C@@H]4O[C@H](COC(C)=O)[C@@H](OC(C)=O)[C@H](OC(C)=O)[C@H]4OC(C)=O)nn3)c(=O)c2C1c1cccc([N+](=O)[O-])c1 (stereo not given in full) | 45 | – |
| CCOC(=O)C1=C(C)Oc2nc(C)n(Cc3cn([C@@H]4O[C@H](COC(C)=O)[C@@H](OC(C)=O)[C@H](OC(C)=O)[C@H]4OC(C)=O)nn3)c(=O)c2C1c1cccc(O)c1 (stereo not given in full) | 35.9 | – |
| CCOC(=O)C1=C(C)Oc2nc(C)n(Cc3cn([C@@H]4O[C@H](COC(C)=O)[C@@H](OC(C)=O)[C@H](OC(C)=O)[C@H]4OC(C)=O)nn3)c(=O)c2C1c1ccc([N+](=O)[O-])cc1 (stereo not given in full) | 33 | – |
| CCOC(=O)C1=C(C)Oc2nc(C)n(Cc3cn([C@@H]4O[C@H](COC(C)=O)[C@@H](OC(C)=O)[C@H](OC(C)=O)[C@H]4OC(C)=O)nn3)c(=O)c2C1c1ccc(N(C)C)cc1 (stereo not given in full) | 32 | – |
| CCOC(=O)C1=C(C)Oc2nc(C)n(Cc3cn([C@@H]4O[C@H](COC(C)=O)[C@@H](OC(C)=O)[C@H](OC(C)=O)[C@H]4OC(C)=O)nn3)c(=O)c2C1c1ccc(Cl)cc1 (stereo not given in full) | 35.3 | – |
| CCOC(=O)C1=C(C)Oc2nc(C)n(Cc3cn([C@@H]4O[C@H](COC(C)=O)[C@@H](OC(C)=O)[C@H](OC(C)=O)[C@H]4OC(C)=O)nn3)c(=O)c2C1c1cc(OC)c(O)c(OC)c1 (stereo not given in full) | 2.22 | – |
| CCOC(=O)C1=C(N)Oc2[nH]c(=O)[nH]c(=O)c2C1c1c(C)nn(-c2ccccc2)c1-n1ccnc1 (stereo not given) | – | IC50 (Plasmodium falciparum): 0.062 µg/mL (≈ 0.13 µM); inhibition at 100 µg/mL [5]: 92% |
| CCOC(=O)C1=C(C)Oc2nc(C)n(Cc3cn([C@@H]4O[C@H](COC(C)=O)[C@@H](OC(C)=O)[C@H](OC(C)=O)[C@H]4OC(C)=O)nn3)c(=O)c2C1c1cccc(OC)c1 (stereo not given in full) | 28.2 | – |
| CCOC(=O)C1=C(C)Oc2nc(C)n(Cc3cn([C@@H]4O[C@H](COC(C)=O)[C@@H](OC(C)=O)[C@H](OC(C)=O)[C@H]4OC(C)=O)nn3)c(=O)c2C1c1ccc(OCC)c(O)c1 (stereo not given in full) | 3.53 | – |
| CCOC(=O)C1=C(C)Oc2nc(C)n(Cc3cn([C@@H]4O[C@H](COC(C)=O)[C@@H](OC(C)=O)[C@H](OC(C)=O)[C@H]4OC(C)=O)nn3)c(=O)c2C1c1ccc(OC)cc1 (stereo not given in full) | 29 | – |
| CC(=O)OC[C@H]1O[C@@H](OCc2cn(Cc3ccc4ccccc4n3)nn2)[C@H](OC(C)=O)[C@@H](OC(C)=O)[C@H]1OC(C)=O | – | inhibition at 5 µg/mL [6]: 76%; inhibition at 25 µg/mL [7]: 78% |
| CCOC(=O)C1=C(C)Oc2nc(C)n(Cc3cn([C@@H]4O[C@H](COC(C)=O)[C@@H](OC(C)=O)[C@H](OC(C)=O)[C@H]4OC(C)=O)nn3)c(=O)c2C1c1ccc(Br)cc1 (stereo not given in full) | – | inhibition [2]: inactive; Ki [3]: 1800 nM; Ratio [4]: 1.23 |
| CCOC(=O)C1=C(N)Oc2[nH]c(=O)[nH]c(=O)c2C1[C@H](O)[C@@H](O)[C@H](O[C@H]1O[C@H](CO)[C@@H](O)[C@H](O)[C@H]1O)[C@H](O)CO (stereo not given in full) | – | Activity [8]: 5.24 µM |
| CCOC(=O)C1=C(C)Oc2nc(C)n(Cc3cn([C@@H]4O[C@H](COC(C)=O)[C@@H](OC(C)=O)[C@H](OC(C)=O)[C@H]4OC(C)=O)nn3)c(=O)c2C1c1ccc(Cl)cc1Cl (stereo not given in full) | 44 | – |
